For assay [1], the target named is Receptor-type tyrosine-protein kinase FLT3 (Homo sapiens) (UniProt P36888). Conditions: at 100 nM.
Assay [2] concerns the target T1, Tyrosine-protein kinase JAK2 (Homo sapiens, UniProt O60674). The assay can be described thus: Inhibition of N-terminal His-tagged human JAK2 catalytic domain (826 to 1132 resiudes) expressed in baculovirus expression system at 100 nM using FAM-labeled peptide as substrate preincubated for 10 mins followed by substrate addition measured after 1 hr in presence of ATP by mobility shift assay relative to control. A digest of the protocol:
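Single-concentration (100 nM) percent inhibition in the mobility-shift JAK2 assay. Enzyme was preincubated with compound for 10 min at room temperature in HEPES pH 7.5/Brij-35 buffer. FAM-peptide and ATP were then added and the reaction run for 1 h at 28 °C before EDTA stop. Inhibition = (max−conversion)/(max−min)×100. Each compound was tested at least twice and the values averaged.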

For a further assay, the system named is HEL. The assay can be described thus: Antiproliferative activity against human HEL cells assessed as growth inhibition after 72 hrs by CCK-8 assay. Type of assay: functional. A digest of the protocol:
(§1)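 CCK-8 viability readout. Cells were cultured in RPMI 1640 with 10% FBS and 1% penicillin/streptomycin and seeded at 3000 (HEL), 5000 (MV4-11) or 3000 (HL60) cells/well. Increasing compound concentrations were applied for 72 h, then CCK-8 was added for a further 3 h and absorbance read at 450 nm. Inhibition = (1−A_sample/A_control)×100, normalized to DMSO controls. Value is the mean of three independent measurements, obtained by curve fitting.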

Another assay relates to HL-60. Put plainly: Antiproliferative activity against human HL60 cells assessed as growth inhibition after 72 hrs by CCK-8 assay. Type of assay: functional. Conditions: HL-60, 72 h. The method in brief: as §1
A further assay deals with MV4-11. Put plainly: Antiproliferative activity against human MV4-11 cells assessed as growth inhibition after 72 hrs by CCK-8 assay. Conditions: MV4-11, 72 h. The class given is functional. The method in brief:
as §1

In assay [3] the target is T2, Receptor-type tyrosine-protein kinase FLT3 (Homo sapiens, UniProt P36888).
T2 sequence (P36888 whole entry): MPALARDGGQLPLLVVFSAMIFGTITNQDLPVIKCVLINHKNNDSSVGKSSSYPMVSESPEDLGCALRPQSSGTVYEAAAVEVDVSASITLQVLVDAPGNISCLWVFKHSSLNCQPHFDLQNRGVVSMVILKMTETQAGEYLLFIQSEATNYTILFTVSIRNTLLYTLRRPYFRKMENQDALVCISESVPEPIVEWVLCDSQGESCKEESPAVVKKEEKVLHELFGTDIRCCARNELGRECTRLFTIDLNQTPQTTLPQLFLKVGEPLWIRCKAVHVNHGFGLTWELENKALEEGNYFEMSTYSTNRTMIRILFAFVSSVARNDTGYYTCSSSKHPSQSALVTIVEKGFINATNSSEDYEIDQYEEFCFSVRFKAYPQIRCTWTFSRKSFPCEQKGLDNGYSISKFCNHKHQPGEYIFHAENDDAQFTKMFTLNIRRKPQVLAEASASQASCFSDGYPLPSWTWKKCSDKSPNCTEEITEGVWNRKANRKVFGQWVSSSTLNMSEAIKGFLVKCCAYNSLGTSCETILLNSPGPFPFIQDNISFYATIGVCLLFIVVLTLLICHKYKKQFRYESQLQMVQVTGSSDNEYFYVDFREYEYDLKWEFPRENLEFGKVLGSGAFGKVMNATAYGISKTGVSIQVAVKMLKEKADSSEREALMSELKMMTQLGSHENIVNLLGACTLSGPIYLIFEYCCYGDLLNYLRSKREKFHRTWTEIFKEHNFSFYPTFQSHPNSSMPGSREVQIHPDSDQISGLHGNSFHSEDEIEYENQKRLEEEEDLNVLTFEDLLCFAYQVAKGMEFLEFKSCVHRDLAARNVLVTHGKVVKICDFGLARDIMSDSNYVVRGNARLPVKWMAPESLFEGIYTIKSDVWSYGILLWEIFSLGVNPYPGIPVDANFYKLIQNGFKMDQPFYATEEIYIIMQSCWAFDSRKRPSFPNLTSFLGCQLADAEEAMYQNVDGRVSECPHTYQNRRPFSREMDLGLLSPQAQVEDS
The assay can be described thus: Inhibition of N-terminal GST-tagged human FLT3 cytoplasmic domain (564 to 993 residues) expressed in baculovirus expression system musing FAM-labeled peptide as substrate preincubated for 10 mins followed by substrate addition measured after 1 hr in presence of ATP by mobility shift assay. A digest of the protocol:
(§2)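 Caliper mobility-shift assay with recombinant kinase in 50 mM HEPES pH 7.5, 0.0015% Brij-35. Compound was diluted from DMSO and preincubated with enzyme for 10 min at room temperature. FAM-labeled peptide plus ATP was then added and the reaction run for 1 h at 28 °C. It was stopped with an EDTA (50 mM) buffer. Conversion gave percent inhibition relative to max/min controls, and IC50 came from a four-parameter Hill fit. Duplicate wells were used.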

In assay [4] the target is T1, Tyrosine-protein kinase JAK2. Put plainly: Inhibition of N-terminal His-tagged human JAK2 catalytic domain (826 to 1132 resiudes) expressed in baculovirus expression system using FAM-labeled peptide as substrate preincubated for 10 mins followed by substrate addition measured after 1 hr in presence of ATP by mobility shift assay. A digest of the protocol:
as §2

T1 sequence (O60674 whole entry, the tested form may be a part): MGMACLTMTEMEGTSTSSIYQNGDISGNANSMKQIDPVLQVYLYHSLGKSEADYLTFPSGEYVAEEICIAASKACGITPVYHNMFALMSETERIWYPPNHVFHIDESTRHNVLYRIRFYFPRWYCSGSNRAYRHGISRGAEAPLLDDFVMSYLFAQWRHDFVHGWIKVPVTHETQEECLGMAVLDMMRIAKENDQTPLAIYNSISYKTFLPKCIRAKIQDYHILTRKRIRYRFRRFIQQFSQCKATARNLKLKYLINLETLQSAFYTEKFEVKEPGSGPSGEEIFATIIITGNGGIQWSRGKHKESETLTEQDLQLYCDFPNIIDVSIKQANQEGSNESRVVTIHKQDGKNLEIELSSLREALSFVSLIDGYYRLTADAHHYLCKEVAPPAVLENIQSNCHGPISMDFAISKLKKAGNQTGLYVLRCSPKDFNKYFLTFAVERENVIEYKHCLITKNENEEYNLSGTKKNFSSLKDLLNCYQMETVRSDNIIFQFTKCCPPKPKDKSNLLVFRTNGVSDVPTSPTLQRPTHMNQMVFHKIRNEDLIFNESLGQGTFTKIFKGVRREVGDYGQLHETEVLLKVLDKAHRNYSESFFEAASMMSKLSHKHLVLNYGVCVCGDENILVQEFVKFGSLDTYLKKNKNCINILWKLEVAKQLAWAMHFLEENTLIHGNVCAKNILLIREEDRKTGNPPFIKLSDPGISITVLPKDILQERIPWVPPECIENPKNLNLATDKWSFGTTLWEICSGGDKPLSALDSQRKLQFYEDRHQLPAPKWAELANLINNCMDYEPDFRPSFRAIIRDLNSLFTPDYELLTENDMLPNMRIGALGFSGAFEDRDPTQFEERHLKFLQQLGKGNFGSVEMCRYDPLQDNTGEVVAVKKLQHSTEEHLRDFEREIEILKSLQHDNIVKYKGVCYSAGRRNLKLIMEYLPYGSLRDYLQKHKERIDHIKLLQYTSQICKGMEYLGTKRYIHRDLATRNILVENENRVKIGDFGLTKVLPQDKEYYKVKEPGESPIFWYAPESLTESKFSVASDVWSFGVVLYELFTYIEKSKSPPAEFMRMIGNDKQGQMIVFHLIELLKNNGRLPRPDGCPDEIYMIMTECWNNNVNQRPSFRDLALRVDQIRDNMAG

Take `CCN(CC)c1ccc(NC(=O)N2CCN(c3ccnc(Nc4ccc(N5CCOCC5)cc4)n3)CC2)cc1`: the inhibition in assay [1] is 0%; in assay [2], 41.2%.

For the molecule `C1=N/C2=N/c3ccc(OCCN4CCCC4)c(c3)COC/C=C/COCc3cccc(c3)C(=C1)N2` [PACRITINIB], the concentration for 50% growth inhibition (GI50) in the assay on HEL is 1.1 µM; in the assay with HL-60, 1.4 µM; in the assay with MV4-11, 1.6 µM. For the same molecule, in assay [2], the inhibition was 92%.

In the case of `CS(=O)(=O)c1ccc(NC(=O)N2CCN(c3ccnc(Nc4ccc(N5CCOCC5)cc4)n3)CC2)cc1`, the inhibition in assay [1] came out at 53.9%; in assay [2], 75.8%.

As to `O=C(Nc1ccc([N+](=O)[O-])cc1)N1CCN(c2ccnc(Nc3ccc(N4CCOCC4)cc3)n2)CC1`, the inhibition in assay [1] turned out to be 84.4%; in assay [2] it was 79.3%.

In the case of `NC(=O)c1ccc(NC(=O)N2CCN(c3ccnc(Nc4ccc(OCCN5CCCC5)cc4)n3)CC2)cc1`, the values for the inhibition in assay [1] and in assay [2] were 74% and 53%, respectively. The GI50 in the assay with HEL is > 50 µM.

`COC(=O)c1ccc(NC(=O)N2CCN(c3ccnc(Nc4ccc(N5CCOCC5)cc4)n3)CC2)cc1`: the inhibition in assay [1] stood at 62.8%; in assay [2], 64.4%.

`NC(=O)c1cccc(NC(=O)N2CCN(c3ccnc(Nc4ccc(N5CCOCC5)cc4)n3)CC2)c1`: the inhibition in assay [1] was found to be 39.8%; in assay [2] it was 74%.

For the molecule `CC(C)Oc1ccc(NC(=O)N2CCN(c3ccnc(Nc4ccc(N5CCOCC5)cc4)n3)CC2)cc1`, the inhibition in assay [1] was 22.9%; in assay [2], 11.1%.

As to `CC(=O)c1cccc(NC(=O)N2CCN(c3ccnc(Nc4ccc(N5CCOCC5)cc4)n3)CC2)c1`, the results for the inhibition in assay [1] and in assay [2] were 3.3% and 2%, respectively.

`O=C(Nc1ccc(C(F)(F)F)cc1)N1CCN(c2ccnc(Nc3ccc(N4CCOCC4)cc3)n2)CC1`: the results for the inhibition in assay [1] and in assay [2] were 36.5% and 35.2%, respectively.

Turning to `COc1ccc(NC(=O)N2CCN(c3ccnc(Nc4ccc(N5CCOCC5)cc4)n3)CC2)cc1`, the inhibition stood at 21.7% in assay [1] and 48.7% in assay [2].

Regarding `O=C(Nc1ccccc1)N1CCN(c2ccnc(Nc3ccc(N4CCOCC4)cc3)n2)CC1`, the inhibition in assay [1] came to 27.8%; in assay [2], 53.7%.

As for `COC(=O)CNC(=O)c1ccc(NC(=O)N2CCN(c3ccnc(Nc4ccc(N5CCOCC5)cc4)n3)CC2)cc1`, the values for the inhibition in assay [1] and in assay [2] were 33.1% and 40.6%, respectively.

Regarding `O=C(Nc1cccc(C(F)(F)F)c1)N1CCN(c2ccnc(Nc3ccc(N4CCOCC4)cc3)n2)CC1`, the figures for the inhibition in assay [1] and in assay [2] were 36.5% and 35.2%, respectively.

Turning to `CCc1ccc(NC(=O)N2CCN(c3ccnc(Nc4ccc(N5CCOCC5)cc4)n3)CC2)cc1`, the inhibition is 27.4% in assay [1] and 53.3% in assay [2].

In the case of `N#CCNC(=O)c1ccc(-c2ccnc(Nc3ccc(N4CCOCC4)cc3)n2)cc1`, the inhibition in assay [2] came out at 94.7%.

On to `NS(=O)(=O)c1ccc(NC(=O)N2CCN(c3ccnc(Nc4ccc(OCCN5CCCC5)cc4)n3)CC2)cc1`, for which the inhibition was found to be 82% in assay [1] and 59% in assay [2]. In the assay with HEL, the GI50 was > 50 µM.

Turning to `CC(=O)c1ccc(NC(=O)N2CCN(c3ccnc(Nc4ccc(N5CCSCC5)cc4)n3)CC2)cc1`, the inhibition in assay [1] is 77.6%; in assay [2], 73.9%. For the same molecule, the IC50 in assay [3] was 0.04 µM; in assay [4], 0.0298 µM. Also, the GI50 with HEL was 4.7 µM; with HL-60, > 50 µM; with MV4-11, 17.8 µM.

For the molecule `N#Cc1cccc(NC(=O)N2CCN(c3ccnc(Nc4ccc(N5CCOCC5)cc4)n3)CC2)c1`, the results for the inhibition in assay [1] and in assay [2] were 15.9% and 8.1%, respectively.

Consider `O=C(Nc1ccc(F)cc1)N1CCN(c2ccnc(Nc3ccc(N4CCOCC4)cc3)n2)CC1`, for which the inhibition amounted to 27.8% in assay [1] and 54.8% in assay [2].

Consider `CC(=O)c1ccc(NC(=O)N2CCN(c3ccnc(Nc4ccc(OCCN5CCOCC5)cc4)n3)CC2)cc1`, for which the inhibition in assay [1] is 70.6%; in assay [2], 61.7%. Besides, the concentration for 50% growth inhibition (GI50) in the assay with HEL was 8.9 µM.

As to `O=C(Nc1ccccc1C(F)(F)F)N1CCN(c2ccnc(Nc3ccc(N4CCOCC4)cc3)n2)CC1`, the inhibition was 15% in assay [1] and 21.8% in assay [2].

On to `CC(=O)c1ccc(NC(=O)N2CCN(c3ccnc(Nc4ccc(N5CCC(C)CC5)cc4)n3)CC2)cc1`, for which the inhibition in assay [1] was determined as 54%; in assay [2], 53%. The GI50 with HEL came to 26.4 µM.

`NC(=O)c1ccccc1NC(=O)N1CCN(c2ccnc(Nc3ccc(N4CCOCC4)cc3)n2)CC1`: the values for the inhibition in assay [1] and in assay [2] were 12.5% and 9.5%, respectively.

Take `CC(=O)c1ccc(NC(=O)N2CCN(c3ccnc(Nc4ccc(OCCN5CCCC5)cc4)n3)CC2)cc1`: the inhibition in assay [1] was 69%; in assay [2], 45%. Moreover, the GI50 in the assay on HEL is 30.3 µM.

With `CN1CCN(c2ccc(Nc3nccc(N4CCN(C(=O)Nc5ccc(C(N)=O)cc5)CC4)n3)cc2)CC1`, the figures for the inhibition in assay [1] and in assay [2] were 85% and 84%, respectively. In addition, in the assay on HEL, the 50% growth inhibitory concentration (GI50) was > 50 µM.

`CC(=O)c1ccc(NC(=O)N2CCN(c3ccnc(Nc4ccc(N5CCN(C)CC5)cc4)n3)CC2)cc1`: the inhibition turned out to be 87.5% in assay [1] and 80.8% in assay [2]. Moreover, the results for the IC50 in assay [3] and in assay [4] were 0.012 µM and 0.0138 µM, respectively. For the same molecule, the concentration for 50% growth inhibition (GI50) with HEL was 14.1 µM; in the assay with HL-60, 46.4 µM; in the assay on MV4-11, 32 µM.

Consider `N#Cc1ccc(NC(=O)N2CCN(c3ccnc(Nc4ccc(N5CCOCC5)cc4)n3)CC2)cc1`, for which the inhibition was found to be 70.8% in assay [1] and 78% in assay [2].

Turning to `CC(=O)c1ccc(NC(=O)N2CCN(c3ccnc(Nc4ccc(OCCCN5CCCC5)cc4)n3)CC2)cc1`, the inhibition was 83.2% in assay [1] and 60.7% in assay [2]. The values for the IC50 in assay [3] and in assay [4] were 0.013 µM and 0.065 µM, respectively. For the same molecule, the results for the GI50 in the assay with HEL, in the assay on HL-60 and with MV4-11 were 3.3 µM, 29.4 µM and 11 µM, respectively.

As for `CC(=O)c1ccccc1NC(=O)N1CCN(c2ccnc(Nc3ccc(N4CCOCC4)cc3)n2)CC1`, the inhibition came to 13.8% in assay [1] and 18.9% in assay [2].

On to `CC(=O)c1ccc(NC(=O)N2CCN(c3ccnc(Nc4ccc(OCCCN5CCOCC5)cc4)n3)CC2)cc1`, for which the inhibition in assay [1] was determined as 70.9%; in assay [2], 60.9%. Moreover, the GI50 in the assay with HEL is 10.7 µM.

For the molecule `O=C(Nc1ccc(C(=O)N2CCOCC2)cc1)N1CCN(c2ccnc(Nc3ccc(N4CCOCC4)cc3)n2)CC1`, the results for the inhibition in assay [1] and in assay [2] were 17.2% and 20%, respectively.

Turning to `CN1CCN(c2ccc(Nc3nccc(N4CCN(C(=O)Nc5ccc(S(N)(=O)=O)cc5)CC4)n3)cc2)CC1`, the figures for the inhibition in assay [1] and in assay [2] were 86% and 76%, respectively. The 50% growth inhibitory concentration (GI50) with HEL is > 50 µM.

Consider `CNC(=O)c1ccc(NC(=O)N2CCN(c3ccnc(Nc4ccc(N5CCOCC5)cc4)n3)CC2)cc1`, for which the inhibition in assay [1] was 35.8%; in assay [2] it was 68.1%.
